Columns and labels:
[1] = molecular target: T1, Serotonin 3 (5-HT3) receptor (Rattus norvegicus, UniProt P35563+Q9JJ16); test: Ability to displace [3H]granisetron specifically bound to 5-hydroxytryptamine 3 receptor in rat cortical membrane; type: cell membranes
T1 sequence (P35563 whole entry): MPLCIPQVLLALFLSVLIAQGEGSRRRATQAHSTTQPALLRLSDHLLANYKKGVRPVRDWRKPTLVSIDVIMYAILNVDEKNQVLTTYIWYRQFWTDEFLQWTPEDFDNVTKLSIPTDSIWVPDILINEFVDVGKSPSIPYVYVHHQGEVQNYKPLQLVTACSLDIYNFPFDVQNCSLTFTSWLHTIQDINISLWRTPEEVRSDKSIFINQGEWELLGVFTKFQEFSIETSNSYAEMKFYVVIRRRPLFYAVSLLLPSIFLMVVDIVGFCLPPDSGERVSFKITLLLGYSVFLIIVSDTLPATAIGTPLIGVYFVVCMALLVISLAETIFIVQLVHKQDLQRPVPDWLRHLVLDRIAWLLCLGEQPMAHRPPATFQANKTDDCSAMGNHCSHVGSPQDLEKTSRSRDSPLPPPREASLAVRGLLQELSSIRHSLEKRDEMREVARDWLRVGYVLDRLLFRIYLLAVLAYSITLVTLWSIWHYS
T1 sequence (Q9JJ16 whole entry): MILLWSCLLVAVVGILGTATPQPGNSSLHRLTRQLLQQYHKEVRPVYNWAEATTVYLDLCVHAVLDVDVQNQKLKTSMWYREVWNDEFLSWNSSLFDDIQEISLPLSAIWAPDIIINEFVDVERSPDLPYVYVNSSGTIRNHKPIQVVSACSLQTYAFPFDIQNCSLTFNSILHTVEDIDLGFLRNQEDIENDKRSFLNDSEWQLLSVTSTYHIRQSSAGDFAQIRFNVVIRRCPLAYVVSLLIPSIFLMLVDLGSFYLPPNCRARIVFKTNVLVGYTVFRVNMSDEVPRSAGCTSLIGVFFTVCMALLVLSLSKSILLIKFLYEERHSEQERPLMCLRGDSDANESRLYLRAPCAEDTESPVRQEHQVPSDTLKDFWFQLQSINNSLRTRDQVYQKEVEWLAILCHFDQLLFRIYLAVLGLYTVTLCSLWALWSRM
Method in brief: (§1)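 Cortex and hippocampus of male Wistar rats homogenized in 50 mM Hepes pH 7.4 and assayed in 50 mM Hepes HCl pH 7.4. Filtered on GF/B presoaked in 0.1% polyethylenimine. Ki by Cheng-Prusoff from IC50. Mean ± SEM of three.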

[2] = molecular target: T1, Serotonin 3 (5-HT3) receptor; test: Binding affinity at 5-hydroxytryptamine 3 receptor in rat cortical membrane by [3H]graniestron displacement.; type: cell membranes; method in brief: as §1
[3] = molecular target: T2, 5-hydroxytryptamine receptor 1A (Rattus norvegicus, UniProt P19327); test: Ability to displace [3H]- -OH-DPAT bound to 5-hydroxytryptamine 1A receptor in rat hippocampus; type: tissue-based
T2 sequence (P19327 whole entry): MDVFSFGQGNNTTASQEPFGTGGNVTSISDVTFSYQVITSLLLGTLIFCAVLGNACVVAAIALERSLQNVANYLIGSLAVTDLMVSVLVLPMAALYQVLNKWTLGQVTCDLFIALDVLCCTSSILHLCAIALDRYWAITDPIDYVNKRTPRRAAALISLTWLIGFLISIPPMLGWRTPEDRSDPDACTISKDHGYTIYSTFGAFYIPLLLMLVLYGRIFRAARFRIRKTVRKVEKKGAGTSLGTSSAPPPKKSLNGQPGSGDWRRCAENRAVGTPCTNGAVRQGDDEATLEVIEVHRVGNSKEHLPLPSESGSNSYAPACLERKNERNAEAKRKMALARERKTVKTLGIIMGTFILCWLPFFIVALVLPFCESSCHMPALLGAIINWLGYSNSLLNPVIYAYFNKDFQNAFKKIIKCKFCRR
Method in brief: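 Male Wistar rat hippocampal membranes in 50 mM Tris HCl pH 7.4. Stopped by GF/B filtration, counted by scintillation. IC50 from competition curves, converted to Ki by Cheng-Prusoff. Mean ± SEM of three determinations.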

[4] = molecular target: Sodium-dependent serotonin transporter (Rattus norvegicus, UniProt P31652); test: Ability to displace [3H]paroxetine bound to Serotonin transporter receptor in rat forebrain
Sequence of Sodium-dependent serotonin transporter (P31652 whole entry): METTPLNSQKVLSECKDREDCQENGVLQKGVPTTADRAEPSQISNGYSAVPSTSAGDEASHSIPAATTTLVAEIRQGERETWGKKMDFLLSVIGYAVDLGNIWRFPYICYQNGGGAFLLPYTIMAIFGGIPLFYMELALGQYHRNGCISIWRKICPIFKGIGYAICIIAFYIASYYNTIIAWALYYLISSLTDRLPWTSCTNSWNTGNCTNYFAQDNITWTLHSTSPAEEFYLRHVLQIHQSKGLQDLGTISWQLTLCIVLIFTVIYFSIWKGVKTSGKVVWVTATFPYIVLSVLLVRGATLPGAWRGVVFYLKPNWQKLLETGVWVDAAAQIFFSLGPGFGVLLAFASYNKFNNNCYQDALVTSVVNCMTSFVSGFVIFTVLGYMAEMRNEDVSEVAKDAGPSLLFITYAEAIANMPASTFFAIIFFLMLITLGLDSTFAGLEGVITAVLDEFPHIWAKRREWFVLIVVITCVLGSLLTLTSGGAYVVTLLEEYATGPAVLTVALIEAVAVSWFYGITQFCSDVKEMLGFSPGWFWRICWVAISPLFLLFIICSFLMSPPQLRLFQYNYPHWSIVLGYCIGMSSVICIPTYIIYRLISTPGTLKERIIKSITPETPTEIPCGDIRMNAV
Method in brief: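 Rat forebrain membranes (male Wistar), stored at -80 °C, in 50 mM Tris HCl pH 7.4. Nonspecific binding with 1 μM 6-nitroquipazine. Filtered on GF/B presoaked in 0.5% polyethylenimine. Ki from IC50 via Cheng-Prusoff. Mean ± SEM of three.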

[5] = molecular target: T3, 5-hydroxytryptamine receptor 2C (Rattus norvegicus, UniProt P08909); test: Ability to displace [3H]mesulergine bound to 5-hydroxytryptamine 2C receptor in rat cortex; type: tissue-based
T3 sequence (P08909 whole entry): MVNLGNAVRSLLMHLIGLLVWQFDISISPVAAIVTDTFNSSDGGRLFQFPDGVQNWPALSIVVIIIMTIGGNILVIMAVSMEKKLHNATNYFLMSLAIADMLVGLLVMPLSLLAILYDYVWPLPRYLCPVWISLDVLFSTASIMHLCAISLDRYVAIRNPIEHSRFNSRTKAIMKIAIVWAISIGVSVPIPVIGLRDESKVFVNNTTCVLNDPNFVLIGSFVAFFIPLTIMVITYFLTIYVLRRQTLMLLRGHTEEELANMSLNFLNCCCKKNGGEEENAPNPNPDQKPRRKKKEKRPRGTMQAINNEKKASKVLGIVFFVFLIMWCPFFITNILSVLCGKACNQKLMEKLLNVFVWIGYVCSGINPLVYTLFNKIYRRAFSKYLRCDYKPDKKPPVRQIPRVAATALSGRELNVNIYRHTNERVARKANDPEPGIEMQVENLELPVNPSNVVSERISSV
Method in brief: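 Cortical membranes from male Wistar rats in 50 mM Tris HCl pH 7.7 with 10 μM pargyline, 4 mM CaCl2 and 0.1% ascorbic acid. Nonspecific binding with 1 μM mianserine. Filtration assay. Ki from IC50 via Cheng-Prusoff. Mean ± SEM, n=3.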

[6] = molecular target: 5-hydroxytryptamine receptor 1B (Rattus norvegicus, UniProt P28564); test: Ability to displace [3H]5-HT bound to 5-hydroxytryptamine 1B receptor in rat striatum; type: tissue-based
Sequence of 5-hydroxytryptamine receptor 1B (P28564 whole entry): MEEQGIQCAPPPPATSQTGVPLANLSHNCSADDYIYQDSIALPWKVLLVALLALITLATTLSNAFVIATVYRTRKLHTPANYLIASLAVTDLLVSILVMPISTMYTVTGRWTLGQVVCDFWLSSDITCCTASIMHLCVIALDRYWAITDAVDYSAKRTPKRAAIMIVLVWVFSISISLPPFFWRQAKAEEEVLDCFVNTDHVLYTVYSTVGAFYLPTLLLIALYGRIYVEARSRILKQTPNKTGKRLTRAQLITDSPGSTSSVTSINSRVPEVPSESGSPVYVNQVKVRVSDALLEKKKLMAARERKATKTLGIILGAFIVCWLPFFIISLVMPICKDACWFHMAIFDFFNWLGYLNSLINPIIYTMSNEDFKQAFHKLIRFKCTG
Method in brief: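 Striatal membranes from male Wistar rats in 50 mM Tris HCl pH 7.7 with 10 μM pargyline, 4 mM CaCl2 and 0.1% ascorbic acid. Filtration and scintillation counting. Ki from IC50 via Cheng-Prusoff. Mean ± SEM, n=3.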

[7] = molecular target: 5-hydroxytryptamine receptor 2A (Rattus norvegicus, UniProt P14842); test: Ability to displace [3H]ketanserin bound to 5-hydroxytryptamine 2A receptor in rat pre-frontal cortex; type: tissue-based
Sequence of 5-hydroxytryptamine receptor 2A (P14842 whole entry): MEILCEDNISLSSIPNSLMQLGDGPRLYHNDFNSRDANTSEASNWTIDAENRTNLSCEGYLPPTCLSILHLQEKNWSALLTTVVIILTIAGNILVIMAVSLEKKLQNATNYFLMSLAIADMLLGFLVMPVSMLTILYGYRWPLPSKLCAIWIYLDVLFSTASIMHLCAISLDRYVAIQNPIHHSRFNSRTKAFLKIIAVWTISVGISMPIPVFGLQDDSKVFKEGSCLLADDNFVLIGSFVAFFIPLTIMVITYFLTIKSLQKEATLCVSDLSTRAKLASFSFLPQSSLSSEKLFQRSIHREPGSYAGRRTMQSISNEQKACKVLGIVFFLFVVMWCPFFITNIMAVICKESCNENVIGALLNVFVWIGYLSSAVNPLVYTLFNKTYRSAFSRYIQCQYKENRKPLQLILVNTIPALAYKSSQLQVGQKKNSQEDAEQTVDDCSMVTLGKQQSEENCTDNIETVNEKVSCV
Method in brief: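 Rat prefrontal cortex membranes (male Wistar) in 50 mM Tris HCl pH 7.7. […] Nonspecific binding with 3 μM ketanserin. Filtered and counted by scintillation. IC50 converted to Ki via Cheng-Prusoff. Mean ± SEM of three determinations.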

Compound | Ki [1] | Ki [2] | also measured
CN1CCN(c2cccc(C34C[C@H]5C[C@@H](C3)C[C@@H](C4)C5)n2)CC1 | > 0.55 µM | – | Log Ki [2]: < -6.26
c1ccc(CN2CCN(c3nc4ccccc4c4c3CCCC4)CC2)cc1 | 0.011 µM | – | –
CN1CCN(c2ccc3c(n2)C2CCCCC2CC3)CC1 (stereo not given) | 0.66 µM | 0.661 µM | –
CN1CCN(c2nc3c(c4c2CCCC4)CCCC3)CC1 | 0.11 µM | 0.11 µM | –
C[N+]1(C)CCN(c2nc3ccccc3c3c2CCCC3)CC1 | 0.013 µM | – | –
CCN1CCN(c2nc3ccccc3c3c2CCCC3)CC1 | 0.0019 µM | – | –
CN1CCN(c2ccc3c(n2)CCc2ccccc2-3)CC1 | 0.83 µM | 0.832 µM | –
c1ccc2c3c(c(N4CCOCC4)nc2c1)CCCC3 | > 17 µM | – | –
CN1CCN(c2ccc3c(n2)-c2ccccc2CCC3)CC1 | > 0.55 µM | – | Log Ki [2]: < -6.26
CN1CCN(c2nc3ccccc3c3c2CC2CCC3C2)CC1 (stereo not given) | 0.00083 µM | 0.000832 µM | Ki [3]: 2.4 µM; Ki [4]: 24 µM; Ki [5]: 2.8 µM; Ki [6]: 2.3 µM; Ki [7]: 3.7 µM
CN1CCN(c2ccc3ccccc3n2)CC1 | 0.003 µM | 0.00302 µM | –
CN1CCN(c2ccc3ccc4ccccc4c3n2)CC1 | 0.2 µM | 0.2 µM | –
CN1CCN(c2ccc3c(n2)-c2ccccc2CC3)CC1 | 0.2 µM | 0.2 µM | –
CN1CCN(c2ccc3c(n2)-c2ccccc2C3)CC1 | 0.014 µM | 0.0141 µM | Ki [3]: 5.7 µM; Ki [4]: 0.059 µM; Ki [5]: 16 µM; Ki [6]: 3.8 µM; Ki [7]: 2.6 µM
CN1CCCN(c2nc3ccccc3c3c2CCCC3)CC1 | 0.0048 µM | – | –
CN1CCN(c2nc3ccccc3c3ccccc23)CC1 | 0.0019 µM | 0.00191 µM | –
CN1CCN(c2nc3ccccc3c3c2CCCC3)CC1 | 0.00023 µM | 0.000229 µM | Ki [3]: 2.8 µM; Ki [4]: 12 µM; Ki [5]: 4.4 µM; Ki [6]: > 4 µM; Ki [7]: 3 µM
c1ccc2c3c(c(N4CCNCC4)nc2c1)CCCC3 | 0.0017 µM | – | –
O=[N+]([O-])c1ccc2nc(N3CCNCC3)ccc2c1 [6-NITROQUIPAZINE] | 0.058 µM | – | Ki [4]: 0.00012 µM
CCCN(CCC)C1CCc2cccc(O)c2C1 (stereo not given) [8-OH-DPAT] | 0.0012 µM | – | –
c1ccc2nc(N3CCNCC3)ccc2c1 [QUIPAZINE] | – | – | Ki [5]: 0.19 µM; Ki [6]: 0.31 µM
